# Source: ChEMBL document CHEMBL2021843, “Small peptide inhibitors of acetyl-peptide hydrolase having an uncommon mechanism of inhibition and a stable bent conformation” (J Med Chem, 2012)
# The source made the active and inactive calls. The rule behind the calls is not given here.
# Columns and labels:
# [1] = target: T1, Acylamino-acid-releasing enzyme (Sus scrofa, UniProt P19205); experiment: (§1) Inhibition of pig APEH using acetyl-Ala-pNA as substrate incubated for 2 mins prior to substrate addition by spectrophotometry
# T1 sequence (P19205 whole entry): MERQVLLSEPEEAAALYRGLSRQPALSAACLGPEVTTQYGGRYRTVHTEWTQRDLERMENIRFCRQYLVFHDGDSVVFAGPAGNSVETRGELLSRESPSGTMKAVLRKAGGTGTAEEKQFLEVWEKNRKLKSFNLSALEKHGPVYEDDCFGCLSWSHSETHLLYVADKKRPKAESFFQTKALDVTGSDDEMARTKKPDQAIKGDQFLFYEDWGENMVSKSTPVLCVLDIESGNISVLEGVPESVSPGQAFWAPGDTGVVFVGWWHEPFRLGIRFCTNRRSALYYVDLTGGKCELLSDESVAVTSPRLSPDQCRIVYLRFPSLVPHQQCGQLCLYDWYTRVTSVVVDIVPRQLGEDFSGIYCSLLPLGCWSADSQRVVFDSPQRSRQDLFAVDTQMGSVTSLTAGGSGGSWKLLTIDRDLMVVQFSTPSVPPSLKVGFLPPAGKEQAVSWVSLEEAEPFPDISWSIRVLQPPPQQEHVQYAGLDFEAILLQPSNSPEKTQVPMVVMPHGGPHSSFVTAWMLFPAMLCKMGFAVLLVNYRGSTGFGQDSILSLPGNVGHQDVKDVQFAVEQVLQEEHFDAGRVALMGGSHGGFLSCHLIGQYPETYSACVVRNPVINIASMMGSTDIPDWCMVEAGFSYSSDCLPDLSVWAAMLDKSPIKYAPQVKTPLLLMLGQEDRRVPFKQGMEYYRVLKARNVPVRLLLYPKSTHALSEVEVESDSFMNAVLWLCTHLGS
# [2] = Inhibition of chymotrypsin incubated for 30 mins prior to substrate addition by spectrophotometry
# Method in brief: (§2)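 Panel of proteases tested up to a maximal 1000 μM inhibitor, each at its own pH: carboxypeptidase Y pH 7.0; chymotrypsin, elastase and trypsin pH 8.0; subtilisin and proteinase K pH 7.5. IC50 and maximal % inhibition were recorded.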
# [3] = Inhibition of elastase incubated for 30 mins prior to substrate addition by spectrophotometry; method in brief: as §2
# [4] = Inhibition of trypsin incubated for 30 mins prior to substrate addition by spectrophotometry; method in brief: as §2
# [5] = Inhibition of carboxypeptidase Y incubated for 30 mins prior to substrate addition by spectrophotometry; method in brief: as §2
# [6] = Inhibition of subtilisin incubated for 30 mins prior to substrate addition by spectrophotometry; method in brief: as §2
# [7] = Inhibition of proteinase K incubated for 30 mins prior to substrate addition by spectrophotometry; method in brief: as §2
# [8] = Inhibition of chymotrypsin at 1 mM incubated for 30 mins prior to substrate addition by spectrophotometry; method in brief: as §2
# [9] = Inhibition of elastase at 1 mM incubated for 30 mins prior to substrate addition by spectrophotometry; method in brief: as §2
# [10] = Inhibition of trypsin at 1 mM incubated for 30 mins prior to substrate addition by spectrophotometry; method in brief: as §2
# [11] = Inhibition of carboxypeptidase Y at 1 mM incubated for 30 mins prior to substrate addition by spectrophotometry; method in brief: as §2
# [12] = Inhibition of subtilisin at 1 mM incubated for 30 mins prior to substrate addition by spectrophotometry; method in brief: as §2
# [13] = Inhibition of proteinase K at 1 mM incubated for 30 mins prior to substrate addition by spectrophotometry; method in brief: as §2
# HeLa [14] = experiment: Cytotoxicity against human HeLa cells assessed as LDH production after 24 hrs by spectrophotometry; type: functional, cell-based
# Method in brief: (§3)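 LDH release into culture medium after 24 h exposure of HeLa or A375 cells to peptide (50, 100, 150 μM). Medium from untreated cultures served as control, and medium from cells exposed to 1% Triton X-100 served as the 100% release positive control. Data are means ± SD.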
# [15] = target: T2, Acylamino-acid-releasing enzyme (Homo sapiens) (UniProt P13798); experiment: Inhibition of APEH in human HeLa cells after 24 hrs; type: cell-based
# T2 sequence (whole entry): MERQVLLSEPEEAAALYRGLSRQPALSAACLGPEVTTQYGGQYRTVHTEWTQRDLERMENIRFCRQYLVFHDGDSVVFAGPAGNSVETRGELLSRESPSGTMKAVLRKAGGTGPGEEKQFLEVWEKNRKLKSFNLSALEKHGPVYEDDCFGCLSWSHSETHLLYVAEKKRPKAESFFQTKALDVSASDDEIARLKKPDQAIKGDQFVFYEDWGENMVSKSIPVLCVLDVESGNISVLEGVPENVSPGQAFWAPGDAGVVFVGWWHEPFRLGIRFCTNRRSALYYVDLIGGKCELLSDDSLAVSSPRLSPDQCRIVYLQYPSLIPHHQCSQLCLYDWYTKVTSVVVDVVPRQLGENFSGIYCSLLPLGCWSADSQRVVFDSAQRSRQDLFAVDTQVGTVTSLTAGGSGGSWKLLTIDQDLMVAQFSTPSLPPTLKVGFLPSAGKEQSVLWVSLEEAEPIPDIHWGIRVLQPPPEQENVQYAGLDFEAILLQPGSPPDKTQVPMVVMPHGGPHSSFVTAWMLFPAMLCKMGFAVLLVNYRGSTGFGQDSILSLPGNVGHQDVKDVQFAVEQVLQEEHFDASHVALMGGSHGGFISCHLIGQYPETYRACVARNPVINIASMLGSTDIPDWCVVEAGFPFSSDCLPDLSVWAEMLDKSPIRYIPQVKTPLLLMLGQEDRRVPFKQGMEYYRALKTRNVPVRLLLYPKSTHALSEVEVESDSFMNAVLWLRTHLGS
# Method in brief: (§4)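 Melanoma A375 and cervical HeLa cells were exposed for 24 h to peptide at 50, 100 or 150 μM. Data are means ± SD.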
# [16] = target: T2, Acylamino-acid-releasing enzyme (Homo sapiens); experiment: Inhibition of APEH in human A375 cells after 24 hrs; type: cell-based; settings: A-375; method in brief: as §4
# [17] = target: T2, Acylamino-acid-releasing enzyme (Homo sapiens); experiment: Inhibition of APEH in human HeLa cells at 150 uM after 24 hrs; type: cell-based; method in brief: as §4
# [18] = target: T2, Acylamino-acid-releasing enzyme (Homo sapiens); experiment: Inhibition of APEH in human A375 cells at 150 uM after 24 hrs; type: cell-based; settings: A-375; method in brief: as §4
# HeLa [19] = experiment: Proapoptotic activity in human HeLa cells assessed as caspase 3-mediated hydrolysis of Ac-DEVD-AMC at 100 uM after 24 hrs by fluorimetry; type: functional, cell-based
# Method in brief: (§5)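 Caspase 3 activity was measured fluorimetrically with a kit after 24 h exposure of HeLa or A375 cells to compound. It was expressed as fold increase over untreated culture. Data come from triplicate analyses in three experiments, given as means ± SD.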
# HeLa [20] = experiment: Proapoptotic activity in human HeLa cells assessed as caspase 3-mediated hydrolysis of Ac-DEVD-AMC at 150 uM after 24 hrs by fluorimetry; type: functional, cell-based; method in brief: as §5
# A-375 [21] = experiment: Proapoptotic activity in human A375 cells assessed as caspase 3-mediated hydrolysis of Ac-DEVD-AMC at 100 uM after 24 hrs by fluorimetry; type: functional, cell-based; method in brief: as §5
# HeLa [22] = experiment: Cytotoxicity against human HeLa cells assessed as LDH production at 50 to 150 uM after 24 hrs by spectrophotometry; type: functional, cell-based; method in brief: as §3
# A-375 [23] = experiment: Cytotoxicity against human A375 cells assessed as LDH production at 50 to 150 uM after 24 hrs by spectrophotometry; type: functional, cell-based; method in brief: as §3
# A-375 [24] = experiment: Proapoptotic activity in human A375 cells assessed as caspase 3-mediated hydrolysis of Ac-DEVD-AMC at 150 uM after 24 hrs by fluorimetry; type: functional, cell-based; method in brief: as §5
# [25] = target: T3, Acylamino-acid-releasing enzyme (Sus scrofa) (UniProt P19205); settings: 150 uM
# T3 sequence (whole entry): T1 sequence (P19205 whole entry)
# [26] = target: T3, Acylamino-acid-releasing enzyme (Sus scrofa); settings: 1 mM
# [27] = target: T3, Acylamino-acid-releasing enzyme (Sus scrofa); settings: 50 to 100 uM
# [28] = target: T3, Acylamino-acid-releasing enzyme (Sus scrofa); settings: 50 uM
# [29] = target: T3, Acylamino-acid-releasing enzyme (Sus scrofa); experiment: as §1
# HeLa [30] = experiment: Proapoptotic activity in human HeLa cells assessed as caspase 3-mediated hydrolysis of Ac-DEVD-AMC at 30 uM after 24 hrs by fluorimetry relative to untreated control; type: functional; method in brief: as §5
# HeLa [31] = experiment: Proapoptotic activity in human HeLa cells assessed as caspase 3-mediated hydrolysis of Ac-DEVD-AMC at 50 uM after 24 hrs by fluorimetry relative to untreated control; type: functional; method in brief: as §5
# HeLa [32] = experiment: Cytotoxicity against human HeLa cells assessed as LDH production at 100 uM after 24 hrs by spectrophotometry; type: functional; method in brief: as §3
structure (smiles),measurement,setting,value
CSCC[C@@H](NC(=O)[C@@H](CC(C)C)NC(=O)C(F)(F)F)C(=O)N1CCC[C@@H]1C(=O)N[C@H](Cc1cnc[nH]1)C(N)=O,IC50,[1],98 µM
same,Ki,[1],24 µM
same,IC50,[2],> 1000 µM
same,IC50,[3],> 1000 µM
same,IC50,[4],> 1000 µM
same,IC50,[5],210 µM
same,IC50,[6],> 1000 µM
same,IC50,[7],> 1000 µM
same,Imax,[8],< 1%
same,Imax,[9],< 1%
same,Imax,[10],< 1%
same,Imax,[11],30%
same,Imax,[12],< 1%
same,Imax,[13],< 1%
same,Activity,HeLa [14],inactive
same,inhibition,[15],Dose-dependent effect
same,inhibition,[16],Dose-dependent effect
same,Imax,[17],80%
same,Imax,[18],50%
same,Activity,HeLa [19],Active
same,Activity,HeLa [20],Active
same,Activity,A-375 [21],Active
same,Activity,HeLa [22],inactive
same,Activity,A-375 [23],inactive
same,Activity,A-375 [24],Active
same,Imax,[25],72%
same,Imax,[26],72%
same,inhibition,[27],Active
same,inhibition,[28],> 25%
CSCC[C@@H](NC(=O)[C@H](N)CC(C)C)C(=O)N1CCC[C@@H]1C(=O)N[C@H](Cc1cnc[nH]1)C(N)=O,inhibition,[29],inactive
CSCC[C@@H](NC(=O)[C@@H](CC(C)C)NC(C)=O)C(=O)N1CCC[C@@H]1C(=O)N[C@H](Cc1cnc[nH]1)C(N)=O,inhibition,[29],inactive
CSCC[C@@H](NC(=O)[C@@H](CC(C)C)NC(=O)C(F)(F)F)C(=O)N1CCC[C@@H]1C(=O)N[C@H](CC(=O)O)C(N)=O,Activity,HeLa [14],inactive
CC[C@@H](C)[C@@H](O)[C@H](C)C(=O)[C@H](C)/C=C(\C)C[C@H](C)[C@@H]1OC(=O)[C@H]1CC [EBELACTONE B],fold change (FC),HeLa [30],5
same,fold change (FC),HeLa [31],5
same,Activity,HeLa [32],28%
same,Activity,HeLa [14],Dose-dependent effect
